Experimental data from ChEMBL document CHEMBL5705906 (Nat Commun, 2017).
Activity calls are given as the source filed them.

Columns and labels:
[1] = Cytotoxicity against mouse Ba/F3 EGFR-Del19/T790M/C797S cells assessed as inhibition of cell viability incubated for 72 hrs by CellTiter-Glo assay; format: functional, cell-based
[2] = system: BaF3; assay: Inhibition of EGFR-C797S/T790M/del19 mutant in mouse BaF3 cells assessed as reduction in EGFR phosphorylation incubated for 6 hrs by Western blotting analysis; format: cell-based
[3] = system: BaF3; assay: Inhibition of EGFR-C797S/T790M/del19 mutant in mouse BaF3 cells assessed as reduction in Akt phosphorylation incubated for 6 hrs by Western blotting analysis; format: cell-based
[4] = system: BaF3; assay: Inhibition of EGFR-C797S/T790M/del19 mutant in mouse BaF3 cells assessed as reduction in ERK phosphorylation incubated for 6 hrs by Western blotting analysis; format: cell-based
[5] = system: BaF3; assay: Inhibition of EGFR-C797S/T790M/del19 mutant in mouse BaF3 cells assessed as reduction in S6 phosphorylation incubated for 6 hrs by Western blotting analysis; format: cell-based
Method in brief: (§1)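 Ba/F3 cells carrying the stated EGFR mutant were made IL-3-independent after 1 week of 7 µM blasticidin selection. They were grown in low-glucose DMEM with 10% FBS and exposed to inhibitor for 6 h. Cells were washed in cold PBS, lysed in SDS buffer (100 mM Tris, 1% SDS, 10% glycerol) and boiled 5 min. Protein was measured by BCA, run on SDS-PAGE, transferred to PVDF, blocked in 5% BSA or milk/TBS-T, and immunoblotted.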

[6] = system: BaF3; assay: Inhibition of EGFR-T790M/del19 mutant in mouse BaF3 cells assessed as inhibition of EGFR phosphorylation at 10 to 1000 nM incubated for 6 hrs by Western blotting analysis; format: cell-based; conditions: dose 10-1000 nM; method in brief: as §1
[7] = system: BaF3; format: cell-based; conditions: Mus musculus, dose 10-1000 nM, time 6.0 hrs
[8] = system: BaF3; assay: Inhibition of EGFR-del19 mutant in mouse BaF3 cells assessed as inhibition of Akt phosphorylation at 10 to 1000 nM incubated for 6 hrs by Western blotting analysis; format: cell-based; conditions: dose 10-1000 nM; method in brief: as §1
[9] = system: BaF3; assay: Inhibition of EGFR-del19 mutant in mouse BaF3 cells assessed as inhibition of ERK phosphorylation at 10 to 1000 nM incubated for 6 hrs by Western blotting analysis; format: cell-based; conditions: dose 10-1000 nM; method in brief: as §1
[10] = system: BaF3; assay: Inhibition of EGFR-del19 mutant in mouse BaF3 cells assessed as inhibition of S6 phosphorylation at 10 to 1000 nM incubated for 6 hrs by Western blotting analysis; format: cell-based; conditions: dose 10-1000 nM; method in brief: as §1
[11] = system: BaF3; assay: Inhibition of EGFR-T790M/del19 mutant in mouse BaF3 cells assessed as inhibition of Akt phosphorylation at 10 to 1000 nM incubated for 6 hrs by Western blotting analysis; format: cell-based; conditions: dose 10-1000 nM; method in brief: as §1
[12] = system: BaF3; assay: Inhibition of EGFR-T790M/del19 mutant in mouse BaF3 cells assessed as inhibition of ERK phosphorylation at 10 to 1000 nM incubated for 6 hrs by Western blotting analysis; format: cell-based; conditions: dose 10-1000 nM; method in brief: as §1
[13] = system: BaF3; assay: Inhibition of EGFR-T790M/del19 mutant in mouse BaF3 cells assessed as inhibition of S6 phosphorylation at 10 to 1000 nM incubated for 6 hrs by Western blotting analysis; format: cell-based; conditions: dose 10-1000 nM; method in brief: as §1
[14] = system: BaF3; format: cell-based; conditions: Mus musculus, dose 10-1000 nM, time 6.0 hrs; remark: listed apart in the source
[15] = system: BaF3; format: cell-based; conditions: Mus musculus, dose 10-1000 nM, time 6.0 hrs; remark: listed apart in the source
[16] = system: BaF3; format: cell-based; conditions: Mus musculus, dose 10-1000 nM, time 6.0 hrs; remark: listed apart in the source
[17] = system: BaF3; assay: Inhibition of EGFR-C797S/T790M/L858R mutant in mouse BaF3 cells assessed as inhibition of EGFR phosphorylation at 10 to 1000 nM incubated for 6 hrs by Western blotting analysis; format: cell-based; conditions: dose 10-1000 nM
Method in brief: (§2)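 Ba/F3 cells expressing EGFR-L858R-series mutants treated with inhibitors for 6 h. SDS lysates quantified by BCA, run on SDS-PAGE and blotted to PVDF. Probed for phospho-EGFR (Tyr1068), total EGFR and downstream phospho-proteins.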

[18] = system: BaF3; assay: Inhibition of EGFR-C797S/T790M/L858R mutant expressed in mouse BaF3 cells assessed as inhibition of Akt phosphorylation at 10 to 1000 nM incubated for 6 hrs by Western blotting analysis; format: cell-based; conditions: dose 10-1000 nM; method in brief: as §2
[19] = system: BaF3; assay: Inhibition of EGFR-C797S/T790M/L858R mutant expressed in mouse BaF3 cells assessed as inhibition of ERK phosphorylation at 10 to 1000 nM incubated for 6 hrs by Western blotting analysis; format: cell-based; conditions: dose 10-1000 nM; method in brief: as §2
[20] = system: BaF3; assay: Inhibition of EGFR-C797S/T790M/L858R mutant in mouse BaF3 cells assessed as inhibition of S6 phosphorylation at 10 to 1000 nM incubated for 6 hrs by Western blotting analysis; format: cell-based; conditions: dose 10-1000 nM; method in brief: as §2
[21] = system: PC-9; assay: Inhibition of EGFR T790M/del19 mutant in human PC-9 cells assessed as reduction in EGFR phosphorylation at 10 to 1000 nM by Western blotting analysis; format: cell-based; conditions: dose 10-1000 nM
[22] = system: PC-9; assay: Inhibition of EGFR T790M/del19 mutant in human PC-9 cells assessed as reduction in Akt phosphorylation at 10 to 1000 nM by Western blotting analysis; format: cell-based; conditions: dose 10-1000 nM
[23] = system: PC-9; assay: Inhibition of EGFR T790M/del19 mutant in human PC-9 cells assessed as reduction in ERK phosphorylation at 10 to 1000 nM by Western blotting analysis; format: cell-based; conditions: dose 10-1000 nM
[24] = system: PC-9; assay: Inhibition of EGFR T790M/del19 mutant in human PC-9 cells assessed as reduction in S6 phosphorylation at 10 to 1000 nM by Western blotting analysis; format: cell-based; conditions: dose 10-1000 nM
[25] = Cytotoxicity against mouse Ba/F3 EGFR-Del19/T790M/C797S cells assessed as inhibition of cell viability by measuring fold change at 30 nM incubated for 72 hrs in presence of cetuximab by CellTiter-Glo assay relative to AP26113-analog alone; format: functional
[26] = system: Epidermal growth factor receptor (Homo sapiens), P00533 [UNDEFINED MUTATION]; conditions: PC-9, dose 10-1000 nM
[27] = system: Epidermal growth factor receptor (Homo sapiens), P00533 [UNDEFINED MUTATION]; conditions: PC-9, dose 10-1000 nM; remark: listed apart in the source
[28] = system: Epidermal growth factor receptor (Homo sapiens), P00533 [UNDEFINED MUTATION]; conditions: PC-9, dose 10-1000 nM; remark: listed apart in the source
[29] = system: Epidermal growth factor receptor (Homo sapiens), P00533 [UNDEFINED MUTATION]; conditions: PC-9, dose 10-1000 nM; remark: listed apart in the source
[30] = system: Epidermal growth factor receptor (Homo sapiens), P00533 [UNDEFINED MUTATION]; conditions: MGH121, dose 10-1000 nM
[31] = system: Epidermal growth factor receptor (Homo sapiens), P00533 [UNDEFINED MUTATION]; conditions: MGH121, dose 10-1000 nM; remark: listed apart in the source
[32] = system: Epidermal growth factor receptor (Homo sapiens), P00533 [UNDEFINED MUTATION]; conditions: MGH121, dose 10-1000 nM; remark: listed apart in the source
[33] = system: Epidermal growth factor receptor (Homo sapiens), P00533 [UNDEFINED MUTATION]; conditions: MGH121, dose 10-1000 nM; remark: listed apart in the source
[34] = system: Epidermal growth factor receptor (Homo sapiens), P00533 [UNDEFINED MUTATION]; conditions: PC-9, dose 10-1000 nM; remark: listed apart in the source
[35] = system: Epidermal growth factor receptor (Homo sapiens), P00533 [UNDEFINED MUTATION]; conditions: PC-9, dose 10-1000 nM; remark: listed apart in the source
[36] = system: Epidermal growth factor receptor (Homo sapiens), P00533 [UNDEFINED MUTATION]; conditions: PC-9, dose 10-1000 nM; remark: listed apart in the source
[37] = system: Epidermal growth factor receptor (Homo sapiens), P00533 [UNDEFINED MUTATION]; conditions: PC-9, dose 10-1000 nM; remark: listed apart in the source
[38] = system: BaF3; assay: Inhibition of EGFR-C797S/T790M/del19 mutant in mouse BaF3 cells assessed as reduction in EGFR phosphorylation at 10 to 1000 nM by Western blotting analysis; format: cell-based; conditions: dose 10-1000 nM
[39] = system: BaF3; assay: Inhibition of EGFR-C797S/T790M/del19 mutant in mouse BaF3 cells assessed as reduction in Akt phosphorylation at 10 to 1000 nM by Western blotting analysis; format: cell-based; conditions: dose 10-1000 nM
[40] = system: BaF3; assay: Inhibition of EGFR-C797S/T790M/del19 mutant in mouse BaF3 cells assessed as reduction in ERK phosphorylation at 10 to 1000 nM by Western blotting analysis; format: cell-based; conditions: dose 10-1000 nM
[41] = system: BaF3; assay: Inhibition of EGFR-C797S/T790M/del19 mutant in mouse BaF3 cells assessed as reduction in S6 phosphorylation at 10 to 1000 nM by Western blotting analysis; format: cell-based; conditions: dose 10-1000 nM
[42] = system: BaF3; assay: Inhibition of EGFR-C797S/T790M/del19 mutant in mouse BaF3 cells assessed as reduction in Akt protein level at 10 to 1000 nM by Western blotting analysis; format: cell-based; conditions: dose 10-1000 nM
[43] = system: BaF3; assay: Inhibition of EGFR-C797S/T790M/del19 mutant in mouse BaF3 cells assessed as reduction in ERK protein level at 10 to 1000 nM by Western blotting analysis; format: cell-based; conditions: dose 10-1000 nM
[44] = system: BaF3; assay: Inhibition of EGFR-C797S/T790M/del19 mutant in mouse BaF3 cells assessed as reduction in S6 protein level at 10 to 1000 nM by Western blotting analysis; format: cell-based; conditions: dose 10-1000 nM
[45] = system: A549; assay: Anticancer activity against KRAS-mutated human A549 cells assessed as reduction in cell viability at 1 to 10000 nM incubated for 72 hrs by CellTiter-Glo assay; format: functional, cell-based; conditions: dose 1-10000 nM
[46] = system: NCI-H460; assay: Anticancer activity against KRAS-mutated human NCI-H460 cells assessed as reduction in cell viability at 1 to 10000 nM incubated for 72 hrs by CellTiter-Glo assay; format: functional, cell-based; conditions: dose 1-10000 nM
[47] = system: PC-9; format: functional, organism-based; conditions: Homo sapiens, dose 50.0 mg/kg, route po, time 15.0 day
[48] = system: PC-9; assay: Anti-tumor activity against EGFR T790M/del19 mutant expressing gefitinib-resistant human PC-9 cells xenografted in Balb-c nu/nu mouse assessed as growth inhibition at 50 mg/kg, po administered for 42 days; format: functional, organism-based; conditions: time 42.0 day
Method in brief: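 Balb-c nu/nu mice were implanted subcutaneously with 6×10^6 PC9-triple-mutant or PC9-T790M cells in 100 µl 1:2 Matrigel. At a mean tumour volume of ~200 mm³, mice were randomized (top and bottom 5% excluded) and dosed once daily by oral gavage. Caliper volume (0.5×L×W²) was measured twice weekly and expressed relative to day 0. n≥6 per group; Mann-Whitney U test.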

[49] = system: PC-9; assay: Anti-tumor activity against EGFR T790M/del19 mutant expressing gefitinib-resistant human PC-9 cells xenografted in Balb-c nu/nu mouse assessed as prolonged survival at 50 mg/kg, po administered for 42 days; format: functional, organism-based; conditions: time 42.0 day
[50] = system: Ba/F3 EGFR-Del19/T790M/C797S; assay: Cytotoxicity against mouse Ba/F3 EGFR-Del19/T790M/C797S cells assessed as inhibition of cell viability by measuring fold change at 300 nM incubated for 72 hrs in presence of cetuximab by CellTiter-Glo assay; format: functional, cell-based
[51] = system: PC-9; format: functional, organism-based; conditions: Homo sapiens, dose 50.0 mg/kg, route po, time 60.0 day
[52] = system: PC-9; format: functional, organism-based; conditions: Homo sapiens, dose 50.0 mg/kg, route po, time 60.0 day; remark: listed apart in the source

Chain of Epidermal growth factor receptor (Homo sapiens), P00533 [UNDEFINED MUTATION] (P00533 whole entry, looked up, change not shown): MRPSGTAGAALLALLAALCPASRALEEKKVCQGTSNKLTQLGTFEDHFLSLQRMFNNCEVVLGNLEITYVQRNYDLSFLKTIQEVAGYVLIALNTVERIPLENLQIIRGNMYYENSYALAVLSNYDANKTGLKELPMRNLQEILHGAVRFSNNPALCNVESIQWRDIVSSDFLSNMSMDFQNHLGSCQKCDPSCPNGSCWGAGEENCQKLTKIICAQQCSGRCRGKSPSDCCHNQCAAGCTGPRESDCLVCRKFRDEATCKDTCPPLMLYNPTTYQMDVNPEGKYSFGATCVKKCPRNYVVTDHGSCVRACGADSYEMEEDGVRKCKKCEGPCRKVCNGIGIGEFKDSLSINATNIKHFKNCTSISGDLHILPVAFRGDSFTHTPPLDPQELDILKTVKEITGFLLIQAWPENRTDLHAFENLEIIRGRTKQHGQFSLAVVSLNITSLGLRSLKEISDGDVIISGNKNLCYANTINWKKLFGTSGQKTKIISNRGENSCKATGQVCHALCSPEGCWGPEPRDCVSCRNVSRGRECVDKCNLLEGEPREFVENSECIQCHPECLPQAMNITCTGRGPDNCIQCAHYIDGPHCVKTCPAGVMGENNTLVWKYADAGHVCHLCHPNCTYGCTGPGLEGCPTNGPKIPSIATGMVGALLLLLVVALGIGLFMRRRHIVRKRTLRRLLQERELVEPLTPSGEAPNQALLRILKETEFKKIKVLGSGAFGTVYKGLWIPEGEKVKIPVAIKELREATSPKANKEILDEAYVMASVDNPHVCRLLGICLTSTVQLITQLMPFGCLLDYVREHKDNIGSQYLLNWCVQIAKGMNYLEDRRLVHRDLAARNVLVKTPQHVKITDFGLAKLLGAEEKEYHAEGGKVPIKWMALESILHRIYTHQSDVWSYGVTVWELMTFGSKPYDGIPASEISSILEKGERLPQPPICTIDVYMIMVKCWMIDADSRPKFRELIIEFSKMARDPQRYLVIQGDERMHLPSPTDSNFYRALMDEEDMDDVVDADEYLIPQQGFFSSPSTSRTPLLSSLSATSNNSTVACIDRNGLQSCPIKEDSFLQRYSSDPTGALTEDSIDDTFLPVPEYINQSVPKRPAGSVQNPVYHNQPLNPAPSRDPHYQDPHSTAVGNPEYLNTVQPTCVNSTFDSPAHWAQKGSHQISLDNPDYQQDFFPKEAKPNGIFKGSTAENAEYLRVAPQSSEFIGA

COc1cc(N2CCC(N(C)C)CC2)ccc1Nc1ncc(Cl)c(Nc2ccccc2P(C)(C)=O)n1
59.1 nM: IC50 [1]
active: inhibition [2] | inhibition [3] | inhibition [4] | inhibition [5] | inhibition [6] | inhibition [7] | inhibition [8] | inhibition [9] | inhibition [10] | inhibition [11] | inhibition [12] | inhibition [13] | inhibition [14] | inhibition [15] | inhibition [16] | inhibition [17] | inhibition [18] | inhibition [19] | inhibition [20] | inhibition [21] | inhibition [22] | inhibition [23] | inhibition [24] | inhibition [26] | inhibition [27] | inhibition [28] | inhibition [29] | inhibition [30] | inhibition [31] | inhibition [32] | inhibition [33] | inhibition [34] | inhibition [35] | inhibition [36] | inhibition [37]
~3: fold change (FC) [25]

C=CC(=O)Nc1cc(Nc2nccc(-c3cn(C)c4ccccc34)n2)c(OC)cc1N(C)CCN(C)C
inactive: inhibition [38] | inhibition [39] | inhibition [40] | inhibition [41] | inhibition [42] | inhibition [43] | inhibition [44] | Activity [47] | Activity [50]
active: Activity [45] | Activity [46] | inhibition [21] | inhibition [22] | inhibition [23] | inhibition [24] | Activity [48] | Activity [49] | inhibition [51] | inhibition [52]
